pIC50: −log10 of the molar value.

Results on two compounds are retold here after ChEMBL document CHEMBL2169869, “Assay and inhibition of diacylglycerol lipase activity” (Bioorg Med Chem Lett, 2012).

Assay [1] has as its target T1, Fatty-acid amide hydrolase 1 (Rattus norvegicus, UniProt P97612).
T1 sequence (P97612 whole entry): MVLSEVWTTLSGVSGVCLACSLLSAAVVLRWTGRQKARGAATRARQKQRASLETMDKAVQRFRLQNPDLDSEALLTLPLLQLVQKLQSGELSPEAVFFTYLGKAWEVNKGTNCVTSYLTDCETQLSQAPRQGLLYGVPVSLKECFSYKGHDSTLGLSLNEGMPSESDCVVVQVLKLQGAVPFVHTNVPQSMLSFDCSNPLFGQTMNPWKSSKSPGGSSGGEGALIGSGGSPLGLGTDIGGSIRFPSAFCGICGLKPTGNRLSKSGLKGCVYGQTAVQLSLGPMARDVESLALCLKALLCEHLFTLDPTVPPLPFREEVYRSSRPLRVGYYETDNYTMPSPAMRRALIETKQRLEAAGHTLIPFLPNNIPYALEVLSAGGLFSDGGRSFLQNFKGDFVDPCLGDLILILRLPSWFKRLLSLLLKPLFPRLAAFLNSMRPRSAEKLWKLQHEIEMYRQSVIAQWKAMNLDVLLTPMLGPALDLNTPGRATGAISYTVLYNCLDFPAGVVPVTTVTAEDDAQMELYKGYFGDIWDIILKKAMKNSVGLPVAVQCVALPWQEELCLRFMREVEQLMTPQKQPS
In words: Inhibition of rat histidine tagged FAAH expressed in Escherichia coli by coumarin ester substrate fluorescence assay.

The target of assay [2] is T2, Diacylglycerol lipase-alpha (Homo sapiens) (UniProt Q9Y4D2).
T2 sequence (whole entry): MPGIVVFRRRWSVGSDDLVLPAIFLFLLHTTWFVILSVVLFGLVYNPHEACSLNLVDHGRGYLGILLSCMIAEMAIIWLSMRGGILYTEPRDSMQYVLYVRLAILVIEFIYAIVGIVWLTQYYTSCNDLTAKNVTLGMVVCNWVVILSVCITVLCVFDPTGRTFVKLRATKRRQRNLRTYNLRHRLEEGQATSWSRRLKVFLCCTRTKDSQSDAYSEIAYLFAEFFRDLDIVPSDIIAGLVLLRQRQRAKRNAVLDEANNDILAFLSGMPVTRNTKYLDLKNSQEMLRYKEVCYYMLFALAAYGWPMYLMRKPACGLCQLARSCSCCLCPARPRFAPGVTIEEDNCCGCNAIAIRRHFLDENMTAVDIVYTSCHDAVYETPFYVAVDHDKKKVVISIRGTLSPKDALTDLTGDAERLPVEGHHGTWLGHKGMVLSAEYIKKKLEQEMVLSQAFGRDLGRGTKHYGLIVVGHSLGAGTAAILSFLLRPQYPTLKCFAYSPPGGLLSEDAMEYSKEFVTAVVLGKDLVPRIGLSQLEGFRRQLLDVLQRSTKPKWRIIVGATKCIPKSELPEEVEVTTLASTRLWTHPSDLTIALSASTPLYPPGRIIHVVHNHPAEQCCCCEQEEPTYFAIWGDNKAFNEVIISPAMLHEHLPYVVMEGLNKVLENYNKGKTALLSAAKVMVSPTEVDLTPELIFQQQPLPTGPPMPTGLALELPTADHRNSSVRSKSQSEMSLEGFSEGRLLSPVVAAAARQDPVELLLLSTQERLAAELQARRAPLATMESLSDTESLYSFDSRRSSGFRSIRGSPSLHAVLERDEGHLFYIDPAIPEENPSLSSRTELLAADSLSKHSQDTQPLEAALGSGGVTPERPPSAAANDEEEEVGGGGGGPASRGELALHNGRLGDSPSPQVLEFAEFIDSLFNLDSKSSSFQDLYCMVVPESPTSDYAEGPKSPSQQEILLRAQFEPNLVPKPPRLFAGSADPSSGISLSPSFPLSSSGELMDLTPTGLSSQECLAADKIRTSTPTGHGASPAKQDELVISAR
The experiment in a line: Inhibition of human DAGLalpha expressed in HEK293T cell membrane using [14C]SAG substrate at 10 uM in presence of 0.015% Triton X-100 by scintillation counting based radio-TLC assay. To be noted: HEK-293T. Type of assay: cell membranes. Summed up:
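Sonicated HEK293T protein (100 μg) in 50 mM Tris pH 7.4 with 10 mM CaCl2. Inhibitor in DMSO (10% DMSO standard) preincubated 15 min at 37 °C. [14C]SAG was added to 20 μM final for 20 min at 37 °C, with Triton X-100 where the line states it. Quenched with 2:1 CHCl3/MeOH. Silica TLC in CHCl3/MeOH/NH4OH 86:14:0.75, then 12 h phosphorimaging. Activity = (2-AG+AA)/(2-AG+AA+SAG). Background-subtracted; n=1–2.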

Assay [3] addresses T2, Diacylglycerol lipase-alpha (Homo sapiens). The experiment in a line: Inhibition of human DAGLalpha expressed in HEK293T cell membrane using [14C]SAG substrate at 10 uM using JZL184 pretreated protein in detergent free solution by […]. To be noted: HEK-293T. Type of assay: cell-based.
The nature of assay [4]: Inhibition of porcine pancreatic lipase type 2 by FRET assay. Details: species or system Sus scrofa. The procedure, abridged:
(§1)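 Purified enzymes: bacterial lipoprotein lipase (0.46 μg) or porcine pancreatic lipase type II (1.0 μg, suspended in 1:9 DMSO/water). Run in 50 mM Tris pH 7.4 with 10 mM CaCl2. Substrate was the pyrene-dinitrophenyl ether lipid FRET reporter at 25 μM, with compounds screened at 10 μM. Fluorescence was read at ex 320/em 400 nm, and percent inhibition was taken at 1.5 h; n = 1 or 2.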

A short description of assay [5]: Inhibition of bacterial lipoprotein lipase by FRET assay. Details: species or system Bacteria. The procedure, abridged:
as §1

Turning to `O=C(Oc1ccc([N+](=O)[O-])cc1)N1CCC(C(O)(c2ccc3c(c2)OCO3)c2ccc3c(c2)OCO3)CC1`, the pIC50 (as a rule, −log10 of the IC50, conventionally taken in molar units) in assay [1] is 6.01. In addition, the inhibition – broadly, the drop in the measured response relative to a control, in per cent – in assay [2] is 37%; in assay [3], 44%.

Turning to `CCCCCCCCCCC[C@@H](C[C@@H]1OC(=O)[C@H]1CCCCCC)OC(=O)[C@H](CC(C)C)NC=O` [ORLISTAT], the figures for the negative logarithm of the IC50 (pIC50) in assay [4] and in assay [5] were more than 9.00 and 7.00, respectively.
